In ChEMBL document CHEMBL1135438, “Synthesis and pharmacological characterization of novel analogues of the nicotinic acetylcholine receptor agonist (+/-)-UB-165” (J Med Chem, 2002):

What was measured:
[1] = biological target: Neuronal acetylcholine receptor subunit alpha-7 (Rattus norvegicus) (UniProt Q05941); assay: Compound was tested for its potency at Nicotinic acetylcholine receptor alpha-7 relative to that of Nicotinic acetylcholine receptor alpha4-beta2
[2] = biological target: Neuronal acetylcholine receptor subunit alpha-7 (Rattus norvegicus, UniProt Q05941); assay: Binding affinity at rat brain Nicotinic acetylcholine receptor alpha7
Sequence of Neuronal acetylcholine receptor subunit alpha-7 (Q05941 whole entry): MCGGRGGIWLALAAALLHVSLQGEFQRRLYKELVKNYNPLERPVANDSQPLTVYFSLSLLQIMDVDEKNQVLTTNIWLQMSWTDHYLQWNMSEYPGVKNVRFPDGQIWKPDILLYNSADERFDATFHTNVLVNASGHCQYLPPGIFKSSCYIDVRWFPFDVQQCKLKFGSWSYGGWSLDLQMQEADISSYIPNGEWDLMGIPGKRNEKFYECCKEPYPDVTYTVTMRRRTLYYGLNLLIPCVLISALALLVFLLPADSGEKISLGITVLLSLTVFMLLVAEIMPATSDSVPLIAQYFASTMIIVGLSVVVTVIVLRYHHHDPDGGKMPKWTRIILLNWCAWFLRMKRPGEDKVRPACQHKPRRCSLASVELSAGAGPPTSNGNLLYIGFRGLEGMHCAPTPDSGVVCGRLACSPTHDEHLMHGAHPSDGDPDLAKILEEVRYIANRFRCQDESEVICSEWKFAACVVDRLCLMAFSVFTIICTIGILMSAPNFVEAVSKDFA

[3] = Ratio of Ki (binding affinity) relative to activation potency
[4] = Compound was tested for its potency at Nicotinic acetylcholine receptor alpha3-beta4 relative to that of Nicotinic acetylcholine receptor alpha4-beta2
[5] = biological target: Neuronal acetylcholine receptor; alpha4/beta2 (Rattus norvegicus, UniProt P09483+P12390); assay: Binding affinity at rat brain Nicotinic acetylcholine receptor alpha4-beta2
Sequence of Neuronal acetylcholine receptor; alpha4/beta2 (P09483 whole entry): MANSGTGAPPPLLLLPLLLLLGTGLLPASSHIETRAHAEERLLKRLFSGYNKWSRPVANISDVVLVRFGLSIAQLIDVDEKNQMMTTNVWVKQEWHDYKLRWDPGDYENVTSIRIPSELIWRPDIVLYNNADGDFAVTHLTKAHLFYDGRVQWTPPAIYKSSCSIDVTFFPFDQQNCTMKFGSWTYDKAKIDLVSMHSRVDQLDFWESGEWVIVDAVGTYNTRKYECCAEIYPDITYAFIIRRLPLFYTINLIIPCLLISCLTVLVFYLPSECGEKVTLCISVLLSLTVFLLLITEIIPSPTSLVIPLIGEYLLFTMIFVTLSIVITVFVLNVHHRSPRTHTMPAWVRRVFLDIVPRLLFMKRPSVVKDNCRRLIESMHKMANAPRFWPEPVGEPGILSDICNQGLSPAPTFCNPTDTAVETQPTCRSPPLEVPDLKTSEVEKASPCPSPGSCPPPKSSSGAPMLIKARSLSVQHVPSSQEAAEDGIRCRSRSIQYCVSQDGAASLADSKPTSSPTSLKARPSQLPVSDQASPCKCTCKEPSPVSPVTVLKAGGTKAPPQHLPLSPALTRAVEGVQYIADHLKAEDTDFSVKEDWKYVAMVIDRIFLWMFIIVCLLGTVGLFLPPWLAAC
Sequence of Neuronal acetylcholine receptor; alpha4/beta2 (P12390 whole entry): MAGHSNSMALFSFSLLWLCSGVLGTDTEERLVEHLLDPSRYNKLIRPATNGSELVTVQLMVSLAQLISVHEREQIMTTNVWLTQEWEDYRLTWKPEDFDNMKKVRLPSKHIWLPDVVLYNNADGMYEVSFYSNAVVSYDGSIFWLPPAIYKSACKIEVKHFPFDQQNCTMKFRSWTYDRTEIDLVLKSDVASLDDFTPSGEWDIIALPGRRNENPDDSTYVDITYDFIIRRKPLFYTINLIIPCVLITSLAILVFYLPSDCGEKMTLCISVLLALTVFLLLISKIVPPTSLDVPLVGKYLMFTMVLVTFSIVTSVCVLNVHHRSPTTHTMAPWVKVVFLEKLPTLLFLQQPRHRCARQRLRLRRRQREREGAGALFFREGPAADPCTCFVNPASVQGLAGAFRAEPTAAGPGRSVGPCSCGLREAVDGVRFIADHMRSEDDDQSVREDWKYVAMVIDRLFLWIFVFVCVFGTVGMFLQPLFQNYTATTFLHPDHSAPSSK
In short: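 Rat brain P2 membranes (250 μg protein) competed against 10 nM (–)-[3H]nicotine, 30 min room temperature then 1 h at 4 °C; filtration. Nonspecific binding with 1 mM (–)-nicotine.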

[6] = biological target: T1, Neuronal acetylcholine receptor; alpha3/beta4 (Rattus norvegicus, UniProt P04757+P12392); assay: Binding affinity at rat brain Nicotinic acetylcholine receptor alpha3-beta4
T1 sequence (P04757 whole entry): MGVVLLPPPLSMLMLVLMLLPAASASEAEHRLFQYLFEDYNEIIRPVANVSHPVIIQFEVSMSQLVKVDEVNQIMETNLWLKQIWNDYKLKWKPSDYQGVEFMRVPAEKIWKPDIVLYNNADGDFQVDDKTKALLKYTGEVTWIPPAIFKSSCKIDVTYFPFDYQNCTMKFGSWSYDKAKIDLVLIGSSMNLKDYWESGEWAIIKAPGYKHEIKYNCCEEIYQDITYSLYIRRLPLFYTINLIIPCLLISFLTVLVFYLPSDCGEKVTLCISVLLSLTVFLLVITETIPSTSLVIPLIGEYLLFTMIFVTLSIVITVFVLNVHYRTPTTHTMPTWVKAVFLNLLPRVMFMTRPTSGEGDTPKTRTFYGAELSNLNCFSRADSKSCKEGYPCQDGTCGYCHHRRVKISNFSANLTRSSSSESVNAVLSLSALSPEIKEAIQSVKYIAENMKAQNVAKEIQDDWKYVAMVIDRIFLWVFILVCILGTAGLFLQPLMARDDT
T1 sequence (P12392 whole entry): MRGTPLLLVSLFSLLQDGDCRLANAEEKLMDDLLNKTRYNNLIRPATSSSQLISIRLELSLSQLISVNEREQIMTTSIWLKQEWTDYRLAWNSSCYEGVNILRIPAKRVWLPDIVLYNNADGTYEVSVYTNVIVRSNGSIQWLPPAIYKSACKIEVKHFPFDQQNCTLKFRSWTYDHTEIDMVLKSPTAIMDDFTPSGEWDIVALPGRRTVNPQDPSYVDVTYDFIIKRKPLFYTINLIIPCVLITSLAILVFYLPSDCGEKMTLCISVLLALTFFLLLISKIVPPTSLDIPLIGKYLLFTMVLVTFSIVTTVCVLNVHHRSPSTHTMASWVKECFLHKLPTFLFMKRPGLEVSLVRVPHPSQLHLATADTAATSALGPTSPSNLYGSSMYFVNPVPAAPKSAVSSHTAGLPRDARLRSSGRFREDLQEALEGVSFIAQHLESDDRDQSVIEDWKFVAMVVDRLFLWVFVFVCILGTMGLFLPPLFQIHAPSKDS

[7] = biological target: T1, Neuronal acetylcholine receptor; alpha3/beta4; assay: Activation potency at Nicotinic acetylcholine receptor alpha3beta4, expressed as concentration required to achieve a half maximal activation; format: protein-complex assay
In short: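 Rat α3β4 nAChR stably expressed in L cells, induced 7–10 days with 1 μM dexamethasone; cells loaded with 5 μM fluo-3 (1 h, room temperature, dark). Agonist given in high-calcium buffer (75 mM CaCl2, pH 7.4), fluorescence followed 16 s.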

Sequence of Neuronal acetylcholine receptor subunit alpha-7 (Rattus norvegicus) (Q05941 whole entry): as the sequence (Q05941 whole entry) above

Compound	Affinity ratio [1]	Ki [2]	Ratio [3]	Affinity ratio [4]	Ki [5]	Ki [6]	EC50 [7]
C1=C(c2cncnc2)C2CC[C@H](CC1)N2	696	1710 nM	16	96	2.45 nM	236 nM	3890 nM
C1=C(c2cccnc2)C2CC[C@H](CC1)N2		89 nM			0.43 nM		
C1=C(c2ccncc2)C2CC[C@H](CC1)N2		> 50000 nM		2	11000 nM	22000 nM	> 100000 nM
C1=C(c2cnccn2)C2CC[C@H](CC1)N2	100	5770 nM		49	58 nM	2850 nM	> 100000 nM
C1=C(c2cccnn2)C2CC[C@H](CC1)N2	118	68.4 nM	14	20	2.6 nM	306 nM	4190 nM
C1=C(c2ccccn2)C2CC[C@H](CC1)N2	31	47500 nM		6.8		10500 nM	> 100000 nM
Clc1ccc(C2=CCCC3CCC2N3)cn1 (racemic)		2760 nM					
